This note sets out measurements from ChEMBL document CHEMBL2150948, “Quinolinyl Pyrimidines: Potent Inhibitors of NDH-2 as a Novel Class of Anti-TB Agents” (ACS Med Chem Lett, 2012).

For data set [1], the system named is Mycobacterium tuberculosis. Nature of the data set: Antimycobacterial activity against Mycobacterium tuberculosis assessed as growth inhibition after 5 days by MABA/resazurin assay. In kind it is functional. The settings on record: 120 h. A general note: Resazurin is reduced to fluorescent resorufin, in cell work by metabolically active cells.
Data set [2] is described as follows: Intrinsic clearance in mouse microsomes assessed per mg protein at 100 uM by HPLC analysis. In kind it is ADME, Microsome.
Data set [3] relates to Saccharomyces cerevisiae. Description: Antimicrobial activity against Saccharomyces cerevisiae. In kind it is organism-based.
Data set [4] in a line: Solubility of the compound in 0.1 M phosphate buffer after 24 hrs by UV/MS analysis. It is filed as physicochemical. Summed up: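 Solubility measured in presence of 2% (v/v) DMSO.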
The nature of data set [5]: Fraction unbound in plasma at 20 uM after 18 hrs by equilibrium dialysis method. In kind it is ADME, cell-free. In general terms: In equilibrium dialysis only unbound substance equilibrates across the membrane.
Data set [6] is described as follows: Inhibition of Mycobacterium tuberculosis NDH-2 by UV spectrophotometry. In outline: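 Purified Mtb NDH-2 at 1 nM in 50 mM Hepes-NaOH pH 7.5 with 100 mM NaCl, 0.008% Brij-35 and 300 μM NADH; reaction started with 50 μM menadione, run 1 h at 37 °C. NADH oxidation followed as fall in absorbance at 340 nm. Screening at 20 μM, then concentration-response for IC50.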

Data set [7] in a line: Toxicity in RBC assessed as hemolysis. The settings on record: erythrocyte. In kind it is cell-based.
A short description of data set [8]: Partition coefficient, log D of the compound. The following applies: octanol/water. In kind it is physicochemical.

SMILES strings stand for the structures. Values after ≈ are worked out from the molar mass of the structure shown.

The term microsomal CLint denotes the rate of metabolic loss divided by the concentration. Read a low microsomal CLint as greater metabolic stability. As usually defined, the solubility is how much of the substance goes into solution per volume. The term fraction unbound denotes the share of the substance not bound to proteins or other matrix. Lower therefore signals little free substance. What is called IC50 is the midpoint of a concentration-inhibition curve. Higher therefore signals weaker potency. Usually logD stands for the decadic logarithm of the distribution of all forms, ionised or not, between an organic phase and buffer at a given pH. For `Nc1nc(Nc2ccc3nc(-c4ccc(F)cc4)cc(N)c3c2)cc(-c2ccc(Cl)cc2)n1`, the MIC was 1.91 µM (≈ 0.873 µg/mL) in data set [1] and > 32 µg/mL in data set [3]. Besides, in data set [2], the intrinsic clearance (microsomal CLint) at 100 µM turned out to be 13.4 µL/min/mg. The solubility at 24 h in data set [4] worked out at 6 µM (≈ 2.74 µg/mL). In data set [5], this compound yielded a fraction unbound at 18 h, 20 µM of 0.008. This compound came in with an IC50 in data set [6] of 43 nM. The MHC in data set [7] was > 32 µg/mL. Moreover, in data set [8], the logD came out at 3.
As to `Cc1cccc(-c2cc(Nc3ccc4nc(-c5ccc(F)cc5)cc(N)c4c3)nc(N)n2)c1`, the MIC in data set [1] is < 0.81 µM; in data set [3], > 32 µg/mL. In data set [4], the solubility at 24 h was determined as 70 µM (≈ 30.6 µg/mL). Also, the fraction unbound at 18 h, 20 µM in data set [5] came out at 0.0144. The compound also displayed an IC50 in data set [6] of 96 nM. The MHC in data set [7] was > 32 µg/mL. Further, the logD in data set [8] came out at 3.18.
With `Nc1nc(Nc2ccc3nc(-c4ccc(F)cc4)cc(N)c3c2)cc(-c2ccc(C(F)(F)F)cc2)n1`, the MIC was 2.88 µM (≈ 1.41 µg/mL) in data set [1] and > 32 µg/mL in data set [3]. Also, the intrinsic clearance (microsomal CLint) at 100 µM in data set [2] is < 4 µL/min/mg. This compound yielded a solubility at 24 h in data set [4] of 2450 µM (≈ 1200 µg/mL). The compound further displayed a concentration for half-maximal inhibition (IC50) in data set [6] of 81 nM. The MHC in data set [7] is > 32 µg/mL. Also, the logD in data set [8] came to 2.16.
`Nc1nc(Nc2ccc3nc(-c4ccc(F)cc4)cc(N)c3c2)cc(-c2ccc(F)cc2)n1`: the MIC was 1.14 µM (≈ 0.502 µg/mL) in data set [1] and > 32 µg/mL in data set [3]. In data set [4], this compound yielded a solubility at 24 h of 12 µM (≈ 5.29 µg/mL). The compound further yielded a fraction unbound at 18 h, 20 µM in data set [5] of 0.0249. Also, the IC50 in data set [6] stood at 53 nM. In addition, the MHC in data set [7] was > 32 µg/mL. Further, the log distribution coefficient (logD) in data set [8] was 3.06.
As for `Nc1nc(Nc2ccc3nc(-c4ccc(F)cc4)cc(N)c3c2)cc(-c2cccc(Cl)c2)n1`, the MIC in data set [1] is 2.19 µM (≈ 1 µg/mL); in data set [3] it was > 32 µg/mL. Also, in data set [4], the solubility at 24 h worked out at 15 µM (≈ 6.85 µg/mL). Besides, the half-inhibitory concentration (IC50) in data set [6] was 50 nM. For the same compound, the MHC in data set [7] is > 32 µg/mL. Further, the pH-dependent lipophilicity (logD) in data set [8] amounted to 3.06.
Take `Nc1nc(Nc2ccc3nc(-c4ccc(F)cc4)cc(N)c3c2)cc(-c2ccccc2)n1`: in data set [1], the MIC was found to be 1.67 µM (≈ 0.706 µg/mL). This compound gave an IC50 in data set [6] of 73 nM.
Taken in the same sequence, the figures for `Nc1nc(Nc2ccc3nc(-c4ccc(F)cc4)cc(N)c3c2)cc(-c2ccccc2F)n1` were 3.21 µM (≈ 1.41 µg/mL) and 187 nM.
The corresponding values for `COc1ccccc1-c1cc(Nc2ccc3nc(-c4ccc(F)cc4)cc(N)c3c2)nc(N)n1` are 4.42 µM (≈ 2 µg/mL) and < 620 nM.
The corresponding values for `COc1cccc(-c2cc(N)c3cc(Nc4cc(-c5ccc(Cl)cc5)nc(N)n4)ccc3n2)c1` are 2.13 µM (≈ 0.999 µg/mL) and < 260 nM.
`Nc1nc(Nc2ccc3nc(-c4ccc(F)cc4)cc(N)c3c2)cc(-c2ccccn2)n1`: in data set [1], the MIC came to 9.45 µM (≈ 4 µg/mL). In addition, the IC50 in data set [6] was 133 nM.
Consider `CC(C)c1cc(Nc2ccc3nc(-c4ccc(F)cc4)cc(N)c3c2)nc(N)n1`, for which, in data set [1], the MIC turned out to be 7.28 µM (≈ 2.83 µg/mL). In data set [6], the IC50 was determined as 1470 nM.
The corresponding values for `CCc1cc(Nc2ccc3nc(-c4ccc(F)cc4)cc(N)c3c2)nc(N)n1` are 15.1 µM (≈ 5.66 µg/mL) and 2400 nM.
The corresponding values for `Cc1cc(Nc2ccc3nc(-c4ccc(F)cc4)cc(N)c3c2)nc(N)n1` are 22.2 µM (≈ 8 µg/mL) and 601 nM.
Taken in the same sequence, the figures for `Cc1cccc(-c2cc(Nc3ccc4nccc(N)c4c3)nc(N)n2)c1` were 48.9 µM (≈ 16.7 µg/mL) and 10800 nM.
For the compound `Cn1ccc(-c2cc(Nc3ccc4nc(-c5ccc(F)cc5)cc(N)c4c3)nc(N)n2)n1`, the MIC in data set [1] is 53.1 µM (≈ 22.6 µg/mL). Also, in data set [6], the IC50 was determined as 1380 nM.
The corresponding values for `Nc1nc(Nc2cnc3ccccc3c2)cc(-c2cccc(Cl)c2)n1` are > 73 µM and 5770 nM.
The corresponding values for `Nc1nc(Nc2cnc3ccccc3c2)cc(-c2ccc(C(F)(F)F)cc2)n1` are 66.6 µM (≈ 25.4 µg/mL) and 2050 nM.
Taken in the same sequence, the figures for `Cc1cc(Nc2ccc3nc(C)ccc3c2)nc(C)n1` were > 121 µM and > 100000 nM.
